Screening data (PubChem)
In the library only some 4.5% were active in any assay of this set; here they are far more common.
OX1R antag-1: blocks the human orexin 1 receptor | inhibition, % at 6.6 µM | AID 485270 | actives 1.8% (n = 330,000) | OX1R-expressing cells, FRET antagonist read-out; in the data active means inhibition mostly above about 38%, no sharp cut-off; inactive means mostly below about 40%;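 further: 0% = agonist challenge alone and 100% = reference antagonist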
TAAR1 ag: human TAAR1 agonism | Q96RJ0 | CHO RD-HGA16 TAAR1, Fluo-8 calcium fluorescence; vehicle wells 0%, saturating PEA agonist 100% | activation, % at 3 µM | actives 0.99% (n = 360,000);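 active means activation above the mean activation of all test compounds in the run plus 3 SD, cut at about 38% in these data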
Target sequence (Q96RJ0 whole entry, looked up): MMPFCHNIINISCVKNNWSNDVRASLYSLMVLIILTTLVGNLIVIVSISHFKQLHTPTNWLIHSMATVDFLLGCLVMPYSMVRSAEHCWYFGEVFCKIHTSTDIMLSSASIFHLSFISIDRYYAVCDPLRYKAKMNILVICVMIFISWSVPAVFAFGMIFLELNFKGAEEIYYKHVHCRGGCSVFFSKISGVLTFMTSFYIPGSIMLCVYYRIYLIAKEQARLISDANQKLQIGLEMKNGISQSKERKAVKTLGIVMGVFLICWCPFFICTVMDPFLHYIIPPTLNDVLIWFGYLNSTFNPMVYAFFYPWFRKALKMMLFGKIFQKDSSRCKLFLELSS
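System: CHO-derived RD-HGA16 cells with stable Gα16 and human TAAR1 / Times: 17-24 h plating, Fluo-8 75 min 37 °C, 30 min RT / Technique: calcium-sensitive Fluo-8 signal, excitation 470-495, emission 515-575 nm / Measure: % activation relative to PEA EC100 response / Benchmarks: DMSO and PEA EC100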
TAAR1 antagonist: antagonists of human TAAR1; actives 1.5% (n = 360,000); inhibition, % at 3 µM; Q96RJ0; AID 624466; CHO RD-HGA16 TAAR1, Fluo-8 calcium fluorescence, antagonist;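 active means inhibition above a per-plate cutoff, the mean inhibition of test compounds on that plate plus 3 SD, cut at about 49% in these data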;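 further: 0% = DMSO plus EC80 beta-PEA response and 100% = DMSO alone without agonist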
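Assay system: CHO-derived RD-HGA16 cells stably expressing human TAAR1 plus Gα16. Timing: 140 s kinetic read after compound, 140 s after agonist. Technique: kinetic Fluo-8 calcium fluorescence measurement. Measure: % inhibition of agonist calcium response.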
GPR7 antagonist: antagonists of human GPR7 (neuropeptides B/W receptor 1); inhibition, % at 4.4 µM; actives 1.1% (n = 290,000); AID 1861; P48145; GPR7-expressing cells, fluorescence antagonist assay; in the data active means inhibition above about 16%, passing the limit was not always enough;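 further: cells stimulated with the agonist NPW; 0% = agonist with vehicle and 100% = vehicle without agonist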
Target sequence (P48145 whole entry, looked up): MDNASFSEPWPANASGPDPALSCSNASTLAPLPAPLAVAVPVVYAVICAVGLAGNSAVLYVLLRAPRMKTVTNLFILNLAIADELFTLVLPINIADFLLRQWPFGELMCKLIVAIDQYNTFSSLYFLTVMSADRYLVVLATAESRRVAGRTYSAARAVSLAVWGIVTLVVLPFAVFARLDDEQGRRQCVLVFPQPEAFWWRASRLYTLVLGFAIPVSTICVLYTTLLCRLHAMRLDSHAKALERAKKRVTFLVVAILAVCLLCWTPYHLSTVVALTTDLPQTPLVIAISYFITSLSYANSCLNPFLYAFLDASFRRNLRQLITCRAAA
OX1R antag-2: blocks the human orexin 1 receptor | CHO/OX1R cells, Fluo-8 calcium fluorescence, orexin A | O43613 | actives 0.43% (n = 330,000) | inhibition, % at 5 µM;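 active means inhibition above its plate's threshold, mean inhibition of all tested compounds on the plate plus 3 SD, cut at about 37% in these data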;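 further: 0% = orexin A challenge wells and 100% = SB-334867-A antagonist wells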
CHO parental Ca: counter-screen for OX1R antagonists: effect in parental CHO cells; actives 0.63% (n = 330,000); inhibition, % at 5.6 µM; parental CHO-K1, ATP-induced calcium, Fluo-8 fluorescence; AID 463079;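 active means inhibition above that plate's mean sample inhibition plus 3 SD, cut at about 26% in these data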;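 further: 0% = ATP-challenged DMSO wells and 100% = DMSO wells without ATP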
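test system = CHO parental line | reagent = ATP stimulus | measured by = intracellular calcium via Fluo-8 no-wash fluorescent dye | control set = ATP and no-ATP DMSO wells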
TAAR1 ag conf: human TAAR1 agonism, confirmed; shares compounds with TAAR1 ag; CHO RD-HGA16 TAAR1, Fluo-8 calcium fluorescence; scaled: DMSO 0%, maximal phenethylamine 100%; activation, % at 3 µM; actives 82% (n = 2,400); AID 651783;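 active means activation above a cutoff set at the run's mean compound activation plus 3 SD, cut at about 39% in these data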
Ga16 ag counter: nonselective agonist in parental cells, TAAR1 agonist counter-screen; activation, % at 3 µM; CHO-Ga16 parental, Fluo-8 calcium fluorescence; normalized to maximal ATP response, DMSO zero; actives 50% (n = 2,400); shares compounds with TAAR1 ag;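 active means activation above the run cutoff, the mean activation over all tested wells plus 3 SD, cut at about 12% in these data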;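 further: 0% = DMSO wells and 100% = maximal ATP response on the peak over basal ratio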
TAAR1 desensitize: counter-screen for human TAAR1 agonists: agonists that desensitize TAAR1; shares compounds with TAAR1 ag; CHO RD-HGA16 hTAAR1, Fluo-8 calcium, beta-PEA response inhibition; inhibition, % at 3 µM; actives 46% (n = 2,400);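 active means inhibition above the run cutoff, the mean inhibition of all test compounds plus 3 SD, cut at about 49% in these data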;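 further: beta-PEA stimulus applied at its EC80; loss of beta-PEA calcium signal after compound pretreatment read as receptor desensitization; 0% = DMSO with beta-PEA at EC80 and 100% = DMSO alone without agonist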
Ga16 antag count: counter-screen for TAAR1 agonists: nonselective Ga16 antagonists. shares compounds with TAAR1 ag. CHO-Ga16 ATP-induced calcium, Fluo-8 fluorescence. inhibition, % at 3 µM. actives 39% (n = 2,400);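 active means inhibition above the plate's mean compound inhibition plus 3 SD, computed per plate, cut at about 22% in these data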;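 further: 0% = EC80 ATP with DMSO and 100% = DMSO wells without ATP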
* hit, by the source's call; / = no result shown.

SMILES	OX1R antag-1	TAAR1 ag	TAAR1 antagonist	GPR7 antagonist	OX1R antag-2	CHO parental Ca	TAAR1 ag conf	Ga16 ag counter	TAAR1 desensitize	Ga16 antag count
CCCCc1c(Cc2cccc(F)c2)ncn1CCc1ccccc1OC	/	48*	32	/	/	/	48*	11	50*	33*
O=C(O/N=C\c1ccc(N2CCCCC2)c([N+](=O)[O-])c1)c1cccc(C(F)(F)F)c1	6	-3	10	-10	-14	-9	/	/	/	/
C#CCOC(=O)CCC(=O)NCCc1ccccc1	6	63*	77*	0	-17	-7	84*	4	97*	11
Nc1nc(N)c(N=O)c(Nc2ccc(Cl)c(Cl)c2)n1	/	109*	10	/	/	/	136*	58*	71*	4
COc1cccc(CN2CCNC(=O)C2CC(=O)N2CCOc3ccccc3C2)c1OC (stereo not drawn)	7	66*	-1	-13	-25	-22	73*	0	24	9
CC[C@@H]1[C@H]2CCCC(=O)N3CC[C@@H](C[C@H]1O)[C@@H]23	25	8	12	/	-19	3	/	/	/	/
CCOC(=O)N1CCN(CC(=O)Nc2ccc(F)c(F)c2F)CC1	6	0	-8	-18	-1	-7	/	/	/	/
CC1SC(=S)N(c2ccc(N(C)C)cc2)C1=O (stereo not drawn)	1	1	8	-6	2	-6	/	/	/	/
O=C(O)C1CCCCC1C(=O)NCCc1ccc(F)cc1 (stereo not drawn)	13	81*	34	8	-22	-6	93*	3	73*	7
COc1cc(OC)c2c(N)c(C#N)c(C(F)(F)C(F)(F)F)nc2c1	30	3	-14	-22	-12	-8	/	/	/	/
CCCCNc1c(-c2ccc(OC)c(SC(C)CC)c2)nc2cnccn12 (stereo not drawn)	/	4	3	/	/	/	/	/	/	/
CCCCc1c(-c2ccccc2OC)ncn1CCc1cccc(Cl)c1	/	66*	47	/	/	/	84*	19*	83*	34*
Cc1ccc(S(=O)(=O)N(C)c2ccc(C(=O)N(C)Cc3nc4ccccc4c(=O)[nH]3)cc2)cc1	/	4	8	/	/	/	/	/	/	/
O=c1[nH]ncc2c3ccccc3n(Cc3cccc(Cl)c3)c12	28	54*	27	-8	-6	-17	4	2	11	10
O=C(O)c1ccc(N/N=C/c2ccc(-c3ccccc3)cc2)cc1	/	2	18	2	/	/	/	/	/	/
Cc1ccc(-n2sc3ccccc3c2=O)cc1	25	26	-1	-7	19	32	/	/	/	/
COc1ccc(CN(CC(=O)NCc2ccccc2)C(=O)CCC(=O)Nc2ccccn2)cc1	7	-3	-11	7	-18	-18	/	/	/	/
O=[N+]([O-])c1ccc(COc2ccc(CN3CCCCC3)cc2)cc1	/	5	-4	/	/	/	/	/	/	/
CC(C)(CNC(=O)c1cccc(S(=O)(=O)Nc2ccc(SC(F)F)cc2)c1)N1CCOCC1	/	6	5	/	/	/	/	/	/	/
Cc1noc(C)c1S(=O)(=O)N1CCCN(C(=O)/C=C/c2ccccc2F)CC1	8	-2	10	/	-13	7	/	/	/	/
CC(OC(=O)c1cc2sccc2n1C)C(=O)NCc1ccc(F)cc1 (stereo not drawn)	20	50*	51*	0	-20	37*	18	17*	4	10
CCCCNC(=S)NC(=O)c1ccc([N+](=O)[O-])cc1	36	-3	10	22	-10	-11	/	/	/	/
Nc1nc(N)c(N=O)c(Nc2cccc(Cl)c2)n1	/	68*	-16	/	/	/	128*	48*	53*	-5
CCC1CCc2sc(C(=O)NCC(c3ccc(OC)cc3)N3CCCC3)cc2C1 (stereo not drawn)	21	46*	-22	/	-40	-21	42*	5	20	16
O=C(CCS(=O)(=O)c1ccc2c(c1)NC(=O)CS2)NCCc1ccccc1	4	68*	26	1	-19	-17	68*	0	35	11
SMILES	OX1R antag-1	TAAR1 ag	TAAR1 antagonist	GPR7 antagonist	OX1R antag-2	CHO parental Ca	TAAR1 ag conf	Ga16 ag counter	TAAR1 desensitize	Ga16 antag count
O=C(Nc1sc2c(c1C(=O)O)CCCC2)c1ccc(F)cc1	/	-2	9	-8	/	/	/	/	/	/
Cc1cccc(Cn2nc(C)c(NC(=O)c3ccc(F)cc3)c2C)c1	9	0	-16	11	-3	5	/	/	/	/
CN1OC[C@@H]2CN(C(=S)NCCc3ccccc3)[C@H](c3ccc(-n4ccnc4)cc3)C[C@@H]21	/	47*	-8	/	/	/	49*	7	6	10
CC(C)CN(C(=O)COC(=O)CCN1C(=O)c2ccccc2C1=O)C1CCS(=O)(=O)C1 (stereo not drawn)	18	0	3	-14	8	-14	/	/	/	/
Cc1cccc(OCCC(=O)Nc2ccc(C)c(S(=O)(=O)N3CCOCC3)c2)c1	11	8	5	/	-6	-9	/	/	/	/
Brc1cc(Br)c2nc(-c3cccs3)ccc2c1	12	8	-25	-4	-15	-13	/	/	/	/
CC(C)NS(=O)(=O)c1ccc(NC(=O)C(C)OC(=O)C2CCC2)cc1 (stereo not drawn)	11	35	-10	/	-11	-2	/	/	/	/
CC(=O)Nc1cccc(-c2nnc(-c3ccc(C)cc3)o2)c1	/	7	-11	-9	/	/	/	/	/	/
Cc1ccc(S(=O)(=O)N2CCN(C(=O)COC(=O)c3ccc(Cl)c(S(N)(=O)=O)c3)CC2)c(C)c1	/	1	10	/	/	/	/	/	/	/
N#Cc1c([N+](=O)[O-])cc([N+](=O)[O-])cc1S(=O)(=O)Cc1ccccc1	28	48*	45	/	-2	17	9	9	42	45*
Nc1ccc(-c2nc3cc(N)ccc3o2)cc1	11	0	-9	-9	-7	-11	/	/	/	/
Cc1cc(Cl)c(OCCCNC2CCCC2)c(Br)c1	2	58*	-3	1	-29	2	28	11	5	13
